Env fusion inh: inhibitors of HIV-1 Env-driven cell-cell fusion, primary screen, HeLa-JRFL effector, CEM21 target cells, luciferase. inhibition, % at 12.3 µM. hit rate 1.1% among 360,000. AID 651610, 2012;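 active = mean replicate inhibition score of at least 50 and every replicate individually at or above 50; inconclusive = only one of the two criteria met; inactive = mean below 50 and not all replicates reaching 50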
Cneo AK release: Cryptococcus neoformans cell lysis inducers, primary screen, AK release luminescence, single concentration; C. neoformans lysis, adenylate kinase release luminescence, 4 h; normalised: neutral wells 0, clomiphene wells 100; lysis activity, % at 15 µM; hit rate 0.2% among 360,000; AID 651654, 2012;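 active = mean lysis activity across replicates of at least 80%, whatever share of replicates individually reach that level; inactive = mean lysis activity below 80%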
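read-out = cell lysis signal | test system = log-phase Cryptococcus neoformans yeast cells | input = cells at 5 × 10^6 per mL | medium = fresh YPD growth medium | signal = luminescent adenylate kinase detection reagent | timing = 4 h at 37 °C static, read 1 h later | dosing = single dose | controls = Clomiphene as positive lysis control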
PAX8 inh HTS: inhibitors of PAX8-driven TPO luciferase reporter, primary screen, RMG-I cells, single concentration; hit rate 1.2% among 360,000; inhibition, % at 12.6 µM; SteadyGlo, 24 h;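 active = mean replicate inhibition at least 60% with every replicate also reaching 60%; inconclusive = only one of the two criteria is met; inactive = mean below 60% and not all replicates reaching 60%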;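 note: luciferase light reporting Pax8 driven TPO promoter activity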
CDK5 inh: inhibitors of human CDK5/p35 kinase, primary screen, biochemical, single concentration. hit rate 0.01% among 330,000. Recombinant CDK5/p35, ADP-Glo luminescence, 60 min. AID 488839, 2010. Cyclin-dependent kinase 5 (Homo sapiens) + Cyclin-dependent kinase 5 activator 1 (Homo …. inhibition, % at 10 µM;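 active = highest replicate inhibition of at least 50% and at least 75% of replicates reaching 50%; inconclusive = only one of the two criteria met; inactive = both criteria failed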
Target sequence (Q00535 whole entry, looked up): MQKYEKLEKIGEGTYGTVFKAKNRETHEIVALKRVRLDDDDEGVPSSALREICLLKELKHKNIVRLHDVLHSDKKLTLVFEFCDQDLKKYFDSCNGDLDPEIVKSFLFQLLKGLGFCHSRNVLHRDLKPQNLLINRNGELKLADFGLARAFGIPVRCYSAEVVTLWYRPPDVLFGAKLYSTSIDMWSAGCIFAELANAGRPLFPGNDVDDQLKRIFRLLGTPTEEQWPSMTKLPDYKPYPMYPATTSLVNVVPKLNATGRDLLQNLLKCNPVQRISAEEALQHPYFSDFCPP
Target sequence (Q15078 whole entry, looked up): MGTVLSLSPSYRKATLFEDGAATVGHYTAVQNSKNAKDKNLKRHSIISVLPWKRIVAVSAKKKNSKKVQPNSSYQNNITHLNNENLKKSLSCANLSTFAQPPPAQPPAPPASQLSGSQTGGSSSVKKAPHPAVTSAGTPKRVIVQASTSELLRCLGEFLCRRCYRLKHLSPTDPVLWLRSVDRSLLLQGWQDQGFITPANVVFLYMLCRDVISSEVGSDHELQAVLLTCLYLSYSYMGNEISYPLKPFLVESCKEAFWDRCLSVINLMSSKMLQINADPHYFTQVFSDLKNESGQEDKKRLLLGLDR
GSIS activator: GLuc luminescence reporter in INS-1E cells, primary screen for activators of glucose-dependent secretion of insulin. INS-1E GLuc reporter insulin secretion, 2-3 h. activation, % at 16.6 µM. hit rate 0.61% among 370,000. AID 743287, 2014;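 active = lowest replicate activation of at least 40%, so every replicate reaches that level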
dFosB act: activators of delta FosB homodimer, primary screen, biochemical, fluorescence polarization, TAMRA-CDK5 oligo, single point; Protein FosB (Mus musculus), P13346; purified delta FosB; percent of positive-control signal above neutral wells; activation, % at 25 µM; hit rate 0.99% among 340,000;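 active = mean activation above about 17%, with every replicate also reaching it, limit read from the data, passing the limit was not always enough; inconclusive = only one of the two conditions met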
Of the large screens only hits and unclear results are named; the others gave an inactive call; ! = a repeat was not active; [ ] = dose if it differs, or a comment. In the library only some 2.9% were active in any assay of this set; here they are far more common.

COc1ccc2cc3c(N)nn(C(=O)c4ccc(F)cc4)c3nc2c1	Env fusion inh 63 (no result: Cneo AK release)
CC(C)NC(=O)N1C[C@H]2[C@@H](c3ccccc31)[C@@H](CO)N2C(=O)c1ccccn1	none (no result: Env fusion inh, CDK5 inh, dFosB act)
C[C@H](CO)N1C[C@H](C)[C@@H](CN(C)Cc2ccc(C(=O)O)cc2)Oc2ccc(NC(=O)Cc3ccccc3)cc2C1=O	none (no result: CDK5 inh, dFosB act)
CCCNC(=O)C[C@@H]1C[C@@H]2c3cc(NC(=O)Cc4ccncc4)ccc3O[C@@H]2[C@H](CO)O1	Env fusion inh 91[16.7 µM] (no result: CDK5 inh, dFosB act)
Cc1ccccc1CCNC(=O)c1ccc(Cl)c(S(=O)(=O)N2CC(C)OC(C)C2)c1 (stereo not given)	Env fusion inh 59
CO[C@H]1CN(C)C(=O)c2cc(NC(=O)C3CCC3)ccc2OC[C@@H](C)NC[C@H]1C	none (no result: Env fusion inh, CDK5 inh, dFosB act)
COC(=O)c1c(O)c2ccccc2[nH]c1=O	none (no result: GSIS activator)
COc1ccc(NC(=O)N(C)C[C@H]2OCc3ccccc3-c3c(n(C)c4ccccc34)C(=O)N([C@H](C)CO)C[C@@H]2C)cc1	Cneo AK release 111 (no result: Env fusion inh, PAX8 inh HTS, CDK5 inh, dFosB act)
COc1cc(C(=O)N2CCN(c3ccccn3)CC2)cc(OC)c1OC	CDK5 inh 89
O=C(Nc1ccccc1)N[C@@H]1CC[C@@H](CCNC(=O)c2ccccc2F)O[C@H]1CO	Cneo AK release 107 (no result: CDK5 inh, dFosB act)
O=C(Nc1ccc(F)cc1)C1CCCN1S(=O)(=O)c1ccc(Br)cc1 (stereo not given)	Env fusion inh 81
N#C[C@@H]1[C@H](c2ccc(-c3ccccc3F)cc2)[C@@H](CO)N1C(=O)c1ccccn1	Env fusion inh 57[16.7 µM] (no result: CDK5 inh, dFosB act)
COc1cc(/C=C2/CC/C(=C/c3ccc(O)c(OC)c3)C2=O)ccc1O	PAX8 inh HTS 71 (no result: Cneo AK release)
Cc1ccc(NC(=O)CN2C(=O)S/C(=C\c3ccccn3)C2=O)cc1	none (no result: Cneo AK release)
O=C(Nc1cccnc1)c1ccc([N+](=O)[O-])s1	PAX8 inh HTS 67
O=C(CCNC(=O)c1ccc(Br)cc1)NNC(=O)COc1ccccc1F	Env fusion inh 73 (no result: Cneo AK release)
Cc1ccc(CSCCNC(=O)c2ccc(Cl)c(S(=O)(=O)N3CCOCC3)c2)cc1	Env fusion inh 85 (no result: PAX8 inh HTS, GSIS activator)
N/C(=N\N=Cc1ccc2c(c1)OCO2)NN=Cc1ccc2c(c1)OCO2	dFosB act 42
Cc1nc2c(=O)n(C)c(=O)n(C)c2nc1Cl	PAX8 inh HTS 111, GSIS activator 96 (no result: Cneo AK release)
COc1ccc(S(=O)(=O)N(C)C[C@@H]2OCCCC[C@H](C)Oc3ccc(NC(=O)Nc4ccc(C(F)(F)F)cc4)cc3C(=O)N([C@H](C)CO)C[C@H]2C)cc1	PAX8 inh HTS 79! (no result: CDK5 inh, dFosB act)
Cn1c(/C=C/c2ccc(Br)cc2)c([N+](=O)[O-])c(=O)n(C)c1=O	PAX8 inh HTS 62.7
CC(=O)c1ccc(NC(=O)c2ccc(NC(=O)CCS(=O)(=O)c3cccs3)cc2)cc1	none
COc1ccc(NC(=O)N(C)C[C@@H]2Oc3c(NS(=O)(=O)c4ccc(C)cc4)cccc3C(=O)N([C@H](C)CO)C[C@H]2C)cc1	none (no result: CDK5 inh, dFosB act)
CCC(=O)N1C[C@@H]2[C@H](c3ccccc31)[C@H](CO)N2Cc1ccccc1OC	none (no result: Env fusion inh, CDK5 inh, dFosB act)
Cc1ccccc1-c1n[nH]c(=S)n1/N=C/c1c(C)nn(-c2ccccc2)c1C	GSIS activator 91
COc1cccc(CNc2nc3cc(-c4ccccc4)sc3c(=O)n2C)c1	Env fusion inh 63.0 (no result: CDK5 inh, dFosB act)
O=C(Nc1cccc(Cl)c1)Nc1cc(S(=O)(=O)N2CCCCC2)ccc1Cl	PAX8 inh HTS 75 (no result: Cneo AK release)
C[C@@H]1CN([C@@H](C)CO)C(=O)c2cc(NC(=O)Cc3cn(C)c4ccccc34)ccc2O[C@@H]1CN(C)CC1CCCCC1	none (no result: Env fusion inh, PAX8 inh HTS, CDK5 inh, dFosB act)
COC1(OC)C(/C=C/c2ccc(C)cc2)C(C#N)(C#N)C1(OC)OC (stereo not given)	PAX8 inh HTS 85 (no result: GSIS activator)
O=C(CSc1nnc(-c2cccnc2)s1)Nc1ccnc2ccccc12	Env fusion inh 55 (no result: Cneo AK release)
COc1ccc(OCc2cc(-c3ccc(Cl)cc3)no2)cc1	none
CC(C)C1C(=O)N(Cc2cn(CCC3OCCCO3)nn2)CCS(=O)(=O)N1Cc1ccc(-c2ccc(Cl)nc2)cc1 (stereo not given)	PAX8 inh HTS 74 (no result: CDK5 inh, dFosB act)
O=C(C[C@@H]1C=C[C@H](NC(=O)c2cccc(F)c2)[C@H](CO)O1)Nc1nccs1	none (no result: CDK5 inh, dFosB act)
COc1ccc(OC)c(NC(=O)COC(=O)c2ccc(-n3cnnn3)cc2)c1	none (no result: GSIS activator)
CO[C@H]1CN(C)C(=O)c2cc(NC(=O)c3cnccn3)ccc2OC[C@H](C)N(C(=O)C2CC2)C[C@@H]1C	none (no result: CDK5 inh, dFosB act)
CN(C)CCCN(C(=O)c1ccc(S(=O)(=O)N2CCc3ccccc3C2)cc1)c1nc2c(F)cccc2s1	none
CS(=O)(=O)Nc1ccc2c(c1)[C@@H]1C[C@@H](CC(=O)N3CCc4ccccc4C3)O[C@H](CO)[C@@H]1O2	Env fusion inh 62.8[16.7 µM] (no result: CDK5 inh, dFosB act)
COc1ccc(C(=O)NC(=S)Nc2ccc(CN3CCOCC3)cc2)cc1OC	none (no result: CDK5 inh, dFosB act)
Cc1cccc(-c2cc(C(=O)Nc3sc(C)c(C)c3C(N)=O)c3ccccc3n2)c1	none (no result: Env fusion inh, PAX8 inh HTS, GSIS activator)
CCCC#Cc1ccc([C@H]2[C@@H](C#N)N(C(=O)C3CCCCC3)[C@H]2CO)cc1	PAX8 inh HTS 79 (no result: CDK5 inh, dFosB act)
Cc1cc(N2CCN(C(=O)OC(C)(C)C)C[C@H]2C)ccc1N1CCS(=O)(=O)CC1	Env fusion inh 61.6 (no result: Cneo AK release, CDK5 inh, dFosB act)
C/C(=N\NC(=S)Nc1ccc(F)cc1)c1ccc2c(c1)OCCO2	none
CCCNc1ncnc2ccc(Br)cc12	none (no result: CDK5 inh, GSIS activator, dFosB act)
FC(F)(F)c1cccc(NC(=S)NCc2ccc(Cl)cc2)c1	Env fusion inh 64 (no result: Cneo AK release)
COCC(=O)Nc1ccc2c(c1)OC[C@H](C)N(C(=O)c1ccncc1)C[C@@H](C)[C@@H](OC)CN(C)C2=O	none (no result: PAX8 inh HTS, CDK5 inh, dFosB act)
Cc1nc(C)c(-c2ccc(SCC(=O)Nc3ccc(C)c(Cl)c3)nn2)s1	GSIS activator 41
C[C@H](CO)N1C[C@H](C)[C@@H](CN(C)Cc2ccc(C(F)(F)F)cc2)Oc2ccc(NS(=O)(=O)c3ccc(F)cc3)cc2C1=O	none (no result: CDK5 inh, dFosB act)

High-throughput results (PubChem BioAssay)
